Test results as given in ChEMBL document CHEMBL1949569, “Galactolipids from Bauhinia racemosa as a new class of antifilarial agents against human lymphatic filarial parasite, Brugia malayi” (Eur J Med Chem, 2012).
Values after ≈ are worked out from the molar mass of the structure shown. Active and inactive are the calls of the source. The calls are words filed in the database; no cut-off is given here.

Assays:
Brugia malayi [1] = experiment: Antifilarial activity against adult Brugia malayi after 48 hrs by MTT assay; type: functional, organism-based
Method in brief: (§1)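 Adult female worms were recovered from jird peritoneal cavity 120–150 days after i.p. L3 inoculation. One worm per well sat in 1000 µL RPMI 1640 with antibiotics and 10% FBS, in duplicate, 48 h at 37 °C in CO2. After motility scoring, worms went through the MTT reduction assay. Result is % inhibition of MTT reduction vs untreated control.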

Brugia malayi [2] = experiment: Antifilarial activity against microfilariae Brugia malayi after 48 hrs by MTT assay; type: functional, organism-based
[3] = (§2) Cytotoxicity against african green monkey Vero cells after 72 hrs by resazurin dye-based fluorimetric analysis; type: cell-based; conditions: chlorocebus sabaeus, Vero cells
Method in brief: (§3)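 Vero cells were seeded at 10,000 per well and left overnight at 37 °C in CO2. Samples were tested in triplicate from a 300 µg/mL top concentration in 3:1 serial dilutions, with drug-free and cell-free controls. Resazurin was added after 72 h drug exposure for 2–4 h, then read at ex 536/em 588 nm. CC50 was taken from fluorescence vs concentration.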

[4] = Selectivity ratio of CC50 for african green monkey Vero cells to IC50 for microfilariae Brugia malayi; type: ADME, cell-based
Method in brief: (§4)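 SI = CC50 (Vero, resazurin assay) / IC50. IC50 came from % motility inhibition of adult female worms or mf over two-fold dilutions from MIC down to 0.3 µg/mL. It was derived from a concentration vs % motility-inhibition plot.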

Brugia malayi [5] = experiment: Antifilarial activity against adult Brugia malayi assessed as inhibition of motility at 31.25 ug/ml incubated for 48 hrs followed by washout measured after 1 hr in the absence of drug by microscopic analysis; type: functional
Method in brief: (§5)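 Single fully motile female worms from jird peritoneal cavity were exposed in duplicate wells (1000 µL RPMI 1640, antibiotics, 10% FBS) to two-fold dilutions from 31.25 µg/mL, 48 h, 37 °C, CO2. Worms were moved to drug-free medium and motility was read microscopically 1 h later. Result is % motility reduction vs untreated control.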

Brugia malayi [6] = experiment: Antifilarial activity against adult Brugia malayi assessed as inhibition of motility at 15.6 ug/ml incubated for 48 hrs followed by washout measured after 1 hr in the absence of drug by microscopic analysis; type: functional; method in brief: as §5
Brugia malayi [7] = experiment: Antifilarial activity against adult Brugia malayi assessed as inhibition of motility at 7.8 ug/ml incubated for 48 hrs followed by washout measured after 1 hr in the absence of drug by microscopic analysis; type: functional; method in brief: as §5
Brugia malayi [8] = experiment: Antifilarial activity against microfilariae Brugia malayi assessed as inhibition of motility at 31.25 ug/ml incubated for 48 hrs followed by washout measured after 1 hr in the absence of drug by microscopic analysis; type: functional
Method in brief: (§6)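 Microfilariae came from jird peritoneal fluid passed through a 5.0 µm membrane filter. Twenty live mf per well in 200 µL medium, in duplicate, were given two-fold dilutions from 31.25 µg/mL. Incubation matched the adult worms (48 h, 37 °C, CO2). Motility was scored and reported as % reduction vs untreated control.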

Brugia malayi [9] = experiment: Antifilarial activity against microfilariae Brugia malayi assessed as inhibition of motility at 15.6 ug/ml incubated for 48 hrs followed by washout measured after 1 hr in the absence of drug by microscopic analysis; type: functional; method in brief: as §6
Brugia malayi [10] = experiment: Antifilarial activity against microfilariae Brugia malayi assessed as inhibition of motility at 7.8 ug/ml incubated for 48 hrs followed by washout measured after 1 hr in the absence of drug by microscopic analysis; type: functional; method in brief: as §6
Brugia malayi [11] = experiment: Antifilarial activity against adult Brugia malayi at 31.25 ug/ml by MTT assay relative to control; type: functional; method in brief: as §1
Brugia malayi [12] = experiment: Antifilarial activity against adult Brugia malayi at 15.6 ug/ml by MTT assay relative to control; type: functional; method in brief: as §1
Brugia malayi [13] = experiment: Antifilarial activity against adult Brugia malayi at 7.8 ug/ml by MTT assay relative to control; type: functional; method in brief: as §1
Brugia malayi [14] = experiment: Antifilarial activity against adult Brugia malayi infected in jird assessed as worm mortality at 50 mg/kg, ip administered for 5 consecutive days measured on day 51; type: functional; conditions: route intraperitoneal
Method in brief: (§7)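 Jirds carrying intraperitoneally transplanted adult B. malayi (sub-periodic strain), 5 animals per group, dosed daily for 5 days. Killed on day 51 after a 50-day observation period. Worms recovered from the peritoneal cavity and scored microscopically for motility, death or encapsulation, giving % adulticidal activity over untreated control, mean ± SE. Live females teased in PBS pH 7.2 to score uterine-content abnormalities as sterilization.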

Brugia malayi [15] = experiment: Antifilarial activity against adult Brugia malayi infected in jird assessed as sterilized female worm at 50 mg/kg, ip administered for 5 consecutive days measured on day 51; type: functional; conditions: route intraperitoneal
Method in brief: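 In the i.p.-transplanted adult B. malayi jird model, 50 mg/kg was given i.p. for 5 consecutive days, 5 animals per group. Necropsy on day 51 recovered peritoneal worms. Live females were teased in PBS pH 7.2 and uterine oocytes, eggs and mf checked microscopically for abnormality or death. Result is % sterilized females.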

Brugia malayi [16] = experiment: Antifilarial activity against adult Brugia malayi infected in jird assessed as worm mortality at 100 mg/kg, sc administered for 5 consecutive days measured on day 51; type: functional; conditions: route subcutaneous; method in brief: as §7
Brugia malayi [17] = experiment: Antifilarial activity against adult Brugia malayi infected in jird assessed as sterilized female worm at 100 mg/kg, sc administered for 5 consecutive days measured on day 51; type: functional; conditions: route subcutaneous
Method in brief: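 Jirds carrying i.p.-transplanted adult B. malayi got 100 mg/kg s.c. daily for 5 days, 5 animals per group. They were euthanized on day 51 and worms recovered from the peritoneal cavity. Live females were teased in PBS pH 7.2 and uterine contents examined microscopically. Any abnormal or dead oocytes, eggs or mf counted as sterilized, reported as % sterile females.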

Vero = experiment: as §2; type: cell-based; conditions: chlorocebus sabaeus, vero, 72 h; method in brief: as §3
[18] = Selectivity ratio of CC50 for african green monkey Vero cells to IC50 for adult Brugia malayi; type: ADME, cell-based; conditions: vero; method in brief: as §4

For CCCCCCCCCCCCCCCCCCCCCCCCCCCCO [OCTACOSANOL], the MIC (Brugia malayi [1]) was “inactive”, the MIC (Brugia malayi [2]; Brugia malayi, 48 h) was 31.2 µg/mL (≈ 76.1 µM) and the IC50 (Brugia malayi [2]; Brugia malayi, 48 h, read-out: IC50) was 3.26 µg/mL (≈ 7.94 µM). For the same molecule, the CC50 at 72 h [3] was greater than 100 µg/mL, the selectivity ratio ([4]; Vero cells, read-out: Ratio CC50/IC50) was greater than 30.7 and the inhibition at 31.25 µg/mL (Brugia malayi [5]) was 50%. The inhibition (Brugia malayi [6]) was “inactive”, the inhibition (Brugia malayi [7]) was “inactive” and the inhibition at 31.25 µg/mL (Brugia malayi [8]) was 100%. It also gave an inhibition at 15.6 µg/mL (Brugia malayi [9]) of 95%, an inhibition at 7.8 µg/mL (Brugia malayi [10]) of 85% and an inhibition at 31.25 µg/mL (Brugia malayi [11]) of 32.6%. For the same molecule, the inhibition at 15.6 µg/mL (Brugia malayi [12]) was 0%, the inhibition at 7.8 µg/mL (Brugia malayi [13]) was 0% and the Activity (Brugia malayi [14]) was -49.95%. It also gave an Activity (Brugia malayi [15]) of 0%.

Molecule O=C(O)c1ccc(O)c(O)c1 [PROTOCATECHUIC ACID] has an inhibition at 31.25 µg/mL (Brugia malayi [5]) of 50%, an inhibition at 31.25 µg/mL (Brugia malayi [8]) of 60% and an inhibition at 31.25 µg/mL (Brugia malayi [11]) of 20.6%.

For CCN(CC)C(=O)N1CCN(C)CC1 [DIETHYLCARBAMAZINE], the MIC (Brugia malayi [1]) was “inactive”, the MIC (Brugia malayi [2]) was “inactive” and the Activity (Brugia malayi [16]) was -30.5%. For the same molecule, the Activity (Brugia malayi [17]) was 0%.

With Oc1cc(O)c2c(c1)O[C@@H](c1ccc(O)c(O)c1)[C@H](O)C2 [(-)-CATECHIN] the inhibition at 31.25 µg/mL (Brugia malayi [5]) was 60%, the inhibition at 31.25 µg/mL (Brugia malayi [8]) was 60% and the inhibition at 31.25 µg/mL (Brugia malayi [11]) was 43.2%.

For IVERMECTIN, the IC50 (Brugia malayi [2]) was 3.62 µg/mL, the CC50 (Vero) was 52.84 µg/mL and the “Ratio CC50/IC50” value [18] was greater than 62.11. The “Ratio CC50/IC50” value ([4]; vero) was greater than 27.62.
